Like-named read-outs stand apart in the source and are kept apart here.
How the values were obtained:
GST-LSD1 (aa 171-852) [1] = biological target: GST-LSD1 (aa 171-852) (UniProt O60341); assay: enzyme inactivation kinetics
GST-LSD1 [2] = biological target: T1, GST-LSD1 (Homo sapiens, UniProt O60341); details: 500 µM phenelzine, 30 min preincubation, 10 µM substrate
[3] = test system: methylation of Lys-4 of histone H3 in α-23 cells; details: 10 µM phenelzine, one hour, ChIP
GST-LSD1 [4] = biological target: T1, GST-LSD1; assay: peroxidase-coupled assay; type: biochemical; details: for k(inact): 185 nM GST-LSD1, Kitz-Wilson analysis; for time-dependent inactivation of LSD1: result in words; for KI (inactivation): 185 nM GST-LSD1, 240 µM substrate, extrapolated to zero substrate, Kitz-Wilson
[5] = test system: TSHalpha luciferase reporter in α-23 cells derived from GH3 cells; details: 10 µM phenelzine, 24 hours, with or without 0.1 µM T3
GST-LSD1 [6] = biological target: T1, GST-LSD1; details: cited from earlier work; for inactivation of LSD1: result in words
GST-LSD1 (aa 171-852) [7] = biological target: GST-LSD1 (aa 171-852) (UniProt O60341); assay: enzyme inhibition kinetics
GST-LSD1 [8] = biological target: T1, GST-LSD1; assay: Amplex Red horseradish peroxidase coupled assay detecting H2O2; type: biochemical
Procedure, shortened: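 Human GST-LSD1 (aa 171–852) from E. coli, at 25 nM, in 50 mM HEPES pH 7.5 with 0.1 mM Amplex Red and 0.76 µM horseradish peroxidase. Dimethyl-Lys-4 H3-21 substrate started 150 µL reactions, aerobic, at 25 °C. For inactivation, test compound and substrate (600 µM final) were added together. H2O2 was followed at 571 nm (ε 52,000 M−1 cm−1) from initial velocities.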

[9] = 25 nM LSD1, 600 µM substrate, Amplex Red

cis-3-chloroallyl-Lys-4 H3-21 (3) (from UniProt P68431 2-22) (peptide)
Ki(inact) (GST-LSD1 (aa 171-852) [1]): 955 nM

NNCCc1ccccc1 [phenelzine, phenethylhydrazine]
demethylation of H3-21 dimethyl-Lys substrate peptide by treated LSD1 (GST-LSD1 [2]): unable to induce loss of a methyl group
mono and dimethylation of Lys-4 H3 at TSHalpha reporter region [3]: enhanced
trimethylation level of Lys-4 H3 at TSHalpha reporter region [3]: unaffected
k(inact) (GST-LSD1 [4]): 0.955 ± 0.085 min⁻¹
luciferase activity of TSHalpha reporter [5]: increases luciferase activity both in the absence and presence of T3

C#CCN(C)Cc1ccccc1 [pargyline, reference compound]
inactivation of LSD1 (GST-LSD1 [6]): failed in subsequent studies to appreciably inactivate LSD1

endo-dimethylcyclopropyl-Lys-4 H3-21 (8) (from UniProt P68431 2-22) (peptide)
Ki (GST-LSD1 (aa 171-852) [7]): 24200 nM

hydrazino-Lys-4 H3-21 [compound 18]
time-dependent inactivation of LSD1 (GST-LSD1 [4]): highly potent time-dependent inhibitor
fold more efficient in inhibiting demethylation than propargylamine-H3 derivatives (GST-LSD1 [8]): more than 20 fold
KI (inactivation) (GST-LSD1 [8]; [9]): 4.35 ± 0.86 nM
k(inact) (GST-LSD1 [8]; [9]): 0.247 ± 0.018 min⁻¹
fold more potent than 2 as LSD1 inactivator (GST-LSD1 [8]; versus N-methylpropargylamine peptide 2): approximately 25 fold

endo-cyclopropyl-Lys-4 H3-21 (7) (from UniProt P68431 2-22) (peptide)
Ki (GST-LSD1 (aa 171-852) [7]): 6110 nM

dimethyl-Lys-4 H3-21 [reference compound]
kcat (GST-LSD1 [4]; GST-LSD1 with this substrate, 185 nM enzyme): 0.075 ± 0.0017 s⁻¹
Km (GST-LSD1 [4]; substrate of GST-LSD1, 185 nM enzyme, pH 7.5, 25 °C): 21 ± 2 µM
kcat (GST-LSD1 [8]; GST-LSD1 with this substrate, 25 nM enzyme, Amplex Red): 0.0583 ± 0.0033 s⁻¹
Km (GST-LSD1 [8]; substrate of GST-LSD1, 25 nM enzyme, Amplex Red): 20 ± 3 µM

hydrazino-Lys-4 H3-21 (18) (from UniProt P68431 2-22) (peptide)
Ki(inact) (GST-LSD1 (aa 171-852) [1]): 4.35 nM

trans-3-chloroallyl-Lys-4 H3-21 [compound 4]
KI (inactivation) (GST-LSD1 [4]): 763 ± 120 nM
k(inact) (GST-LSD1 [4]): 0.128 ± 0.0087 min⁻¹
time-dependent inactivation of LSD1 (GST-LSD1 [4]): time- and concentration-dependent inactivation

trans-3-chloroallyl-Lys-4 H3-21 (4) (from UniProt P68431 2-22) (peptide)
Ki(inact) (GST-LSD1 (aa 171-852) [1]): 763 nM

cis-3-chloroallyl-Lys-4 H3-21 [compound 3]
kinact/Ki(inact) fold difference from peptide 2 (GST-LSD1 [4]): ≤ 5 fold
KI (inactivation) (GST-LSD1 [4]): 955 ± 150 nM
k(inact) (GST-LSD1 [4]): 0.545 ± 0.038 min⁻¹
time-dependent inactivation of LSD1 (GST-LSD1 [4]): time- and concentration-dependent inactivation

propargyl-Lys-4 H3-21 [compound 1]
KI (inactivation) (GST-LSD1 [6]; obtained previously): 775 ± 160 nM
k(inact) (GST-LSD1 [6]; obtained previously): 0.304 ± 0.033 min⁻¹

exo-cyclopropyl-Lys-4 H3-21 [compound 6]
inactivation of LSD1 (GST-LSD1 [6]): did not inactivate LSD1
Ki (GST-LSD1 [6]; reversible inhibitor, estimated, obtained previously): 2700 ± 740 nM
